The results in this text go back to ChEMBL document CHEMBL4138221, “Discovery, optimization and biological evaluation for novel c-Met kinase inhibitors” (Eur J Med Chem, 2018).

Each structure is given as a SMILES string. pIC50: −log10 of the molar value.

The subject of one assay is EBC-1. The experiment in a line: Antiproliferative activity against human EBC1 cells after 72 hrs by Alamarblue assay. The note with it: EBC-1, 72 h. In general terms: The colour change of resazurin is a common sign of viable cells or microbes.
In a further assay the test system is MKN-45. The experiment in a line: Antiproliferative activity against human MKN45 cells after 72 hrs by Alamarblue assay. The note with it: MKN-45, 72 h.
Assay [1] relates to PC-3. The experiment in a line: Antiproliferative activity against human PC3 cells at 10 uM after 72 hrs by Alamarblue assay relative to control. The class given is functional. The note with it: PC-3, 72 h, read-out: GI. In a few lines: (§1)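 Single-concentration screen in cells kept at 37 °C and 5% CO2. Cells were plated in 10% FBS medium, then moved after 24 h to serum-free medium with 0.04% BSA. Compound exposure lasted 72 h. AlamarBlue was added for 1–4 h at 37 °C protected from light, and fluorescence was measured at ex 570 / em 585 nm.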

The subject of assay [2] is HCT-116. The experiment in a line: Antiproliferative activity against human HCT116 cells at 10 uM after 72 hrs by Alamarblue assay relative to control. The class given is functional. The note with it: HCT-116, 72 h, read-out: GI. The procedure, abridged: as §1
Assay [3] deals with SGC-7901. The experiment in a line: Antiproliferative activity against human SGC7901 cells at 10 uM after 72 hrs by Alamarblue assay relative to control. The class given is functional. The note with it: SGC-7901, 72 h, read-out: GI. In a few lines:
as §1

The test system of assay [4] is A549. The experiment in a line: Antiproliferative activity against human A549 cells at 10 uM after 72 hrs by Alamarblue assay relative to control. The note with it: A549, 72 h, read-out: GI. The class given is functional. In a few lines:
as §1

Assay [5] has as its system MCF7. The experiment in a line: Antiproliferative activity against human MCF7 cells at 10 uM after 72 hrs by Alamarblue assay relative to control. The class given is functional. The note with it: MCF7, 72 h, read-out: GI. The procedure, abridged:
as §1

In assay [6] the test system is PC-3. The experiment in a line: Antiproliferative activity against human PC3 cells after 72 hrs by Alamarblue assay. The class given is functional, cell-based. The note with it: PC-3, 72 h. The procedure, abridged: (§2)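 Cells were seeded in medium with 10% FBS at 37 °C and 5% CO2. After 24 h the medium was switched to serum-free medium containing 0.04% BSA, and cells were exposed to compound for 72 h. AlamarBlue was then added for 1–4 h at 37 °C in the dark, and fluorescence was read at ex 570 / em 585 nm. IC50 was obtained by nonlinear regression fitting.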

The subject of assay [7] is HCT-116. The experiment in a line: Antiproliferative activity against human HCT116 cells after 72 hrs by Alamarblue assay relative to control. The note with it: HCT-116, 72 h.
The test system of another assay is COLO 205. The experiment in a line: Antiproliferative activity against human COLO205 cells after 72 hrs by Alamarblue assay. The class given is functional, cell-based. The note with it: COLO 205, 72 h. The procedure, abridged:
as §2

The subject of assay [8] is MCF7. The experiment in a line: Antiproliferative activity against human MCF7 cells after 72 hrs by Alamarblue assay relative to control. The note with it: MCF7, 72 h.
Assay [9] deals with SGC-7901. The experiment in a line: Antiproliferative activity against human SGC7901 cells after 72 hrs by Alamarblue assay relative to control. The note with it: SGC-7901, 72 h.
In assay [10] the test system is A549. The experiment in a line: Antiproliferative activity against human A549 cells after 72 hrs by Alamarblue assay relative to control. The note with it: A549, 72 h.
The next assay deals with NCI-H460. The experiment in a line: Antiproliferative activity against human NCI-H460 cells after 72 hrs by Alamarblue assay. The note with it: NCI-H460, 72 h. The class given is functional, cell-based. In a few lines:
as §2

Assay [11] deals with Serine/threonine-protein kinase B-raf (Homo sapiens) (UniProt P15056). The experiment in a line: Inhibition of B-raf (unknown origin) at 50 uM.
In assay [12] the target is Vascular endothelial growth factor receptor 2 (Homo sapiens, UniProt P35968). The experiment in a line: Inhibition of KDR (unknown origin).
Assay [13] concerns the target Hepatocyte growth factor receptor (Homo sapiens, UniProt P08581). The experiment in a line: Inhibition of human GST-tagged c-MET using KKKSPGEYVNIEFG as substrate preincubated for 20 mins followed by [gamma-33P]ATP addition and measured after 2 hrs by filter-binding assay.

Chain of Vascular endothelial growth factor receptor 2 (P35968 whole entry): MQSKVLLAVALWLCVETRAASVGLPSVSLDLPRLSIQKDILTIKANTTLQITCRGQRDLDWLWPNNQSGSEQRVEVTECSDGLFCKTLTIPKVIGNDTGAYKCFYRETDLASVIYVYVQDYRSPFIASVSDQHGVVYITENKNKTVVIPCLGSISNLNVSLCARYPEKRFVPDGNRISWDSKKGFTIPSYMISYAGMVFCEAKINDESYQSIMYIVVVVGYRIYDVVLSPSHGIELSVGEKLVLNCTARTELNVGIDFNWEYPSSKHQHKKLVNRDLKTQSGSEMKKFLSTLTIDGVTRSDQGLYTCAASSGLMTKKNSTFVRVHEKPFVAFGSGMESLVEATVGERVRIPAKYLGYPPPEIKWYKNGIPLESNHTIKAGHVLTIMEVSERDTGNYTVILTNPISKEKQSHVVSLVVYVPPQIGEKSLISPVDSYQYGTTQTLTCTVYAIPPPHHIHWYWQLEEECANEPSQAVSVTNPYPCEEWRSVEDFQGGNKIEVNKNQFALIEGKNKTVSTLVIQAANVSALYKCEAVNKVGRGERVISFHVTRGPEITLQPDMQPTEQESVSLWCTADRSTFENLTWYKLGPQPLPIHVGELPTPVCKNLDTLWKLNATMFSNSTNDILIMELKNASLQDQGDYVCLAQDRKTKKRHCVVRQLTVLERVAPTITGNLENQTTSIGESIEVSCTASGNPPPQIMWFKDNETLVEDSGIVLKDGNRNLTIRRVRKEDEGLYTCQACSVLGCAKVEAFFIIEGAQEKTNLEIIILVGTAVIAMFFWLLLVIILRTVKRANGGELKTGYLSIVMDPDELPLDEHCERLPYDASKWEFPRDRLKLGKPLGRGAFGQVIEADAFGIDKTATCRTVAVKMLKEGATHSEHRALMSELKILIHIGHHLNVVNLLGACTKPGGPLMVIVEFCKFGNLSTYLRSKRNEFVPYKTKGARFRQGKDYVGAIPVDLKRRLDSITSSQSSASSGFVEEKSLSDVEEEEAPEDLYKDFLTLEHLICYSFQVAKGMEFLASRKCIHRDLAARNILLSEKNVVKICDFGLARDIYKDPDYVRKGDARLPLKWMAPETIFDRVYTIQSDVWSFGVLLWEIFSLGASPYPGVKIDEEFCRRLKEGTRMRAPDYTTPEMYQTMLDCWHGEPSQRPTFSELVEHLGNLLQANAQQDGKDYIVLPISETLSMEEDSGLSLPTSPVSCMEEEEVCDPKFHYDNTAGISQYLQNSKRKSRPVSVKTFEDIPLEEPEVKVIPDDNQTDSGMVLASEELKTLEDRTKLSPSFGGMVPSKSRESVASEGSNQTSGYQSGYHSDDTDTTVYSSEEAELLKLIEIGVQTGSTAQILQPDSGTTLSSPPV
Chain of Serine/threonine-protein kinase B-raf (Homo sapiens) (P15056 whole entry): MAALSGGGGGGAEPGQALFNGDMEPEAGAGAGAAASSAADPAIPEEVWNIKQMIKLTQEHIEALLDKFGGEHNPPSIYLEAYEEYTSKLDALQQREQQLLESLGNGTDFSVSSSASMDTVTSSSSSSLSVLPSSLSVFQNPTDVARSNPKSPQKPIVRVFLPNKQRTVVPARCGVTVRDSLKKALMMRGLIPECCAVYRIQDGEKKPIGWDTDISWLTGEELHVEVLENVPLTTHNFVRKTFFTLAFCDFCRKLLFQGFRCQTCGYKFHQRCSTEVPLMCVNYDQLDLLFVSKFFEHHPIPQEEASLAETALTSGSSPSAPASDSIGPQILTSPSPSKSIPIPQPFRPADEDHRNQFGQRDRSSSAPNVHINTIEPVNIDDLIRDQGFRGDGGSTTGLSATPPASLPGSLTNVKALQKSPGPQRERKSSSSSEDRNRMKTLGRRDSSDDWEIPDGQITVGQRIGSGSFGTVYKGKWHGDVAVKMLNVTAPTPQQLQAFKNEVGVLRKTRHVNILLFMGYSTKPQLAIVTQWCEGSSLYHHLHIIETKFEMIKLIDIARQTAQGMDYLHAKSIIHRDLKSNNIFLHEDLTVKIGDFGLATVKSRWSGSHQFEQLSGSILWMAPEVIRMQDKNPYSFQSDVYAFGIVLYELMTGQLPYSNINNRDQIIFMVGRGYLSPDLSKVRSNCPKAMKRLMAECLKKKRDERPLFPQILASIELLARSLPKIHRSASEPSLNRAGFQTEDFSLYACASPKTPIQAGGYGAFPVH
Chain of Hepatocyte growth factor receptor (P08581 whole entry): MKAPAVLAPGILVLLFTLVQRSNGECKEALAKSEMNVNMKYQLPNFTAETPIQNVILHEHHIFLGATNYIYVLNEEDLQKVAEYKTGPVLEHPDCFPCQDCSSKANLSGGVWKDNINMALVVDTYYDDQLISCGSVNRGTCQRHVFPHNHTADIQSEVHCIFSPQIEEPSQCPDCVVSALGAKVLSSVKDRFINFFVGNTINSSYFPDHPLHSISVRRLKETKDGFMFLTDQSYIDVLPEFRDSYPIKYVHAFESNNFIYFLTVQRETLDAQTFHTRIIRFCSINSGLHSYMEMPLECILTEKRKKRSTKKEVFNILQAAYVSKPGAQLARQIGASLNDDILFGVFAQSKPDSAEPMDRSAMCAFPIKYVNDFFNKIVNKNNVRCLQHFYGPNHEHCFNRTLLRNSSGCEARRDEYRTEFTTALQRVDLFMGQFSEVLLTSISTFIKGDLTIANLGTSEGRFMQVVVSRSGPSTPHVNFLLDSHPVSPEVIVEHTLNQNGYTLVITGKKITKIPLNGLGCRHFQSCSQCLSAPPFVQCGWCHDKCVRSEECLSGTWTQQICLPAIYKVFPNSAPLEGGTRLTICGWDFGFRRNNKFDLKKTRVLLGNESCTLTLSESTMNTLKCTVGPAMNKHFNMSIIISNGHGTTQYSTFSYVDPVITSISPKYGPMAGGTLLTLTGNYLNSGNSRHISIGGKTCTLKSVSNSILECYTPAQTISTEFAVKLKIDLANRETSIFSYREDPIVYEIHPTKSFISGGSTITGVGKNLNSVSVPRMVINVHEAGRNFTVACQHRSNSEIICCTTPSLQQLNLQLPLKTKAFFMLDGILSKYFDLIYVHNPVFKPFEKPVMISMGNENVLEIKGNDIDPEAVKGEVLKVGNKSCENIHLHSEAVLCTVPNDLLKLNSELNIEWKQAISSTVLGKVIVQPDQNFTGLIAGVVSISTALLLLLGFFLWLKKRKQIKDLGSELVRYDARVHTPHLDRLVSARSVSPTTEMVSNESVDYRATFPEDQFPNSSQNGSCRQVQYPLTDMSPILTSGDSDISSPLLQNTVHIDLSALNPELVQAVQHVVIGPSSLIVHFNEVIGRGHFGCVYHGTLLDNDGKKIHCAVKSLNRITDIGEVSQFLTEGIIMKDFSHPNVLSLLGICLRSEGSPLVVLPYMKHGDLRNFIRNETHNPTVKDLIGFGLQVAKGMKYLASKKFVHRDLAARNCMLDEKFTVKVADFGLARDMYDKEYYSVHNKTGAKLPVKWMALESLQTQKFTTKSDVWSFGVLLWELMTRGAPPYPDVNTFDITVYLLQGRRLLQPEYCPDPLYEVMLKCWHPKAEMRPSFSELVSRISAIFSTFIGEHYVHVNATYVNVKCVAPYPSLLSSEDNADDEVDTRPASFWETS

As usually defined, the pIC50 is the IC50 on a negative log10 scale, so that one unit is a factor of ten. A higher pIC50 goes with a small IC50. `COc1ccc2c(OCc3nnc4sc(-c5ccc6[nH]cnc6c5)nn34)ccnc2c1`: the figures for the pIC50 in the assay with EBC-1 and in the assay with MKN-45 were 5.50 and 5.99, respectively.

As for `COc1ccc(Cc2nnc3sc(-c4ccccc4OC)nn23)cc1`, the inhibition of growth at 10 µM was 57.7% in the assay on PC-3 [1]; 8.2% in the assay on HCT-116 [2]; 15.5% in the assay on SGC-7901 [3]; 10.4% in the assay on A549 [4]; 35.7% in the assay on MCF7 [5].

Regarding `C[C@@H](Oc1cc(-c2cnn(C3CCNCC3)c2)cnc1N)c1c(Cl)ccc(F)c1Cl` [CRIZOTINIB], the pIC50 is 5.01 with PC-3 [6]; 7.89 with EBC-1; 6.60 in the assay with HCT-116 [7]; 7.66 in the assay on MKN-45; 5.61 in the assay on COLO 205; 7.35 in the assay with MCF7 [8]. Also, the pIC50 in the assay on SGC-7901 [9] was 6.49; in the assay on A549 [10], 6.87; with NCI-H460 it was 5.65.

As a reminder, the inhibition is the change of the read-out against control, counted positive when it falls. Lower therefore signals a weak effect. `COc1ccc(Cc2nnc3sc(-c4cc5ccccc5[nH]4)nn23)cc1`: the inhibition of growth at 10 µM in the assay on PC-3 [1] is 55.1%; in the assay on HCT-116 [2] it was 0.64%; in the assay on SGC-7901 [3], 12.3%; in the assay with A549 [4] it was 6.08%; in the assay on MCF7 [5], 14.9%. This molecule yielded an inhibition in assay [11] of 17.8%. The pIC50 in [12] is 5.48; in assay [13], 6.72.

With `Fc1ccccc1-c1cn2c(COc3ccc4c(c3)OCO4)nnc2s1`, the inhibition of growth at 10 µM in the assay on PC-3 [1] is 19.4%; in the assay with HCT-116 [2] it was 4.73%; in the assay with SGC-7901 [3] it was 12.4%; in the assay with A549 [4] it was 20.1%; with MCF7 [5], 45.4%.

As for `COc1ccc2c(OCc3nnc4sc(-c5cc6ccccc6[nH]5)nn34)ccnc2c1`, the pIC50 is 5.53 in the assay on PC-3 [6]; 6.30 in the assay with EBC-1; 5.93 in the assay with MKN-45; 5.65 in the assay with COLO 205; 5.69 in the assay on NCI-H460.
